# Reference: ChEMBL document CHEMBL1154792, “chi-Conopeptide pharmacophore development: toward a novel class of norepinephrine transporter inhibitor (Xen2174) for pain” (J Med Chem, 2009)
# The source made the active and inactive calls. The rule behind the calls is not given here. Where a SMILES comes first, the peptide text is derived from it. Bridges are numbered along the chain shown (N, C = ends). [ ]: non-standard residue; d: D form. Pro(3S-OH) = O=C(O)[C@H]1NCC[C@@H]1O; Cha = N[C@@H](CC1CCCCC1)C(=O)O; pGlu = O=C1CC[C@@H](C(=O)O)N1
# Biological target: Sodium-dependent noradrenaline transporter (Homo sapiens, UniProt P23975)
# Sequence (P23975 whole entry): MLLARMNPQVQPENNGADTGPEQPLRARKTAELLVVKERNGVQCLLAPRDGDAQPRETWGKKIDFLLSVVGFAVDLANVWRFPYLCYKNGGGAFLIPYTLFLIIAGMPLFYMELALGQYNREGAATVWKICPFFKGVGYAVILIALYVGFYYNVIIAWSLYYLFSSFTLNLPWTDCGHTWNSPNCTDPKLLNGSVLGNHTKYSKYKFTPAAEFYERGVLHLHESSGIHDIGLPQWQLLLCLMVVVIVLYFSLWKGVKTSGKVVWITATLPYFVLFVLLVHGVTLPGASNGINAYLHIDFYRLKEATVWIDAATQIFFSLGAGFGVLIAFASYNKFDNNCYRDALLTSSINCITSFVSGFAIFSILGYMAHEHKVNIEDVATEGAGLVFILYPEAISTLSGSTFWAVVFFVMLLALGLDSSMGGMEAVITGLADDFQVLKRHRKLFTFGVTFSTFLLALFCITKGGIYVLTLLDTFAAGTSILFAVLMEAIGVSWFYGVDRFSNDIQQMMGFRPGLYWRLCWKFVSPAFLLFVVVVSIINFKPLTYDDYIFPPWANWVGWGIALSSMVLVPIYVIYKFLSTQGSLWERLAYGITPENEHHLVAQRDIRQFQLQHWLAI
# Assay: Displacement of [3H]nisoxetine from human NET expressed in COS7 cells
# Type: cell-based
# Conditions: COS-7
# Procedure, shortened: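 Membranes from COS-7 cells transfected with human NET were incubated with [3H]nisoxetine (4.3 nM) with or without peptide (1 nM to 100 μM, triplicate) for 1 h at RT. Filter-retained radioactivity was counted by liquid scintillation, and values are given as pIC50. Data are means of 2–5 experiments in triplicate; peptide concentration was set by calibrated HPLC at 214 nm.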
row,SMILES,Activity
1,CC(C)C[C@@H]1NC(=O)[C@H](CCCCN)NC(=O)[C@H](Cc2ccc(O)cc2)NC(=O)CNC(=O)[C@@H]2CSSC[C@H](NC1=O)C(=O)N[C@@H](Cc1cnc[nH]1)C(=O)N1CC[C@H](O)[C@H]1C(=O)N[C@H](C(=O)O)CSSC[C@@H](NC(=O)[C@@H](NC(=O)CNC(=O)[C@@H]1CCC(=O)N1)C(C)C)C(=O)N2,inactive
2,CC(C)C[C@@H]1NC(=O)[C@H](CCCCN)NC(=O)[C@H](Cc2cccs2)NC(=O)CNC(=O)[C@@H]2CSSC[C@H](NC1=O)C(=O)N[C@@H](Cc1cnc[nH]1)C(=O)N1CC[C@H](O)[C@H]1C(=O)N[C@H](C(=O)O)CSSC[C@H](NC(=O)[C@@H](NC(=O)CNC(=O)[C@@H]1CCC(=O)N1)C(C)C)C(=O)N2,inactive
3,"COc1ccc(C[C@@H]2NC(=O)CNC(=O)[C@@H]3CSSC[C@H](NC(=O)[C@H](CC(C)C)NC(=O)[C@H](CCCCN)NC(=O)[C@H](Cc4ccc(O)cc4)NC2=O)C(=O)N[C@@H](Cc2c[nH]c4ccccc24)C(=O)N2CC[C@H](O)[C@H]2C(=O)N[C@H](C(=O)O)CSSC[C@H](NC(=O)[C@@H](NC(=O)CNC(=O)[C@@H]2CCC(=O)N2)C(C)C)C(=O)N3)cc1 ([pGlu]GVCCGY(Me)YKLCW[Pro(3S-OH)]C-OH; disulfide 4-14, 5-11)",Active
4,"CC(C)C[C@@H]1NC(=O)[C@H](CCCCN)NC(=O)[C@H](CO)NC(=O)CNC(=O)[C@@H]2CSSC[C@H](NC1=O)C(=O)N[C@@H](Cc1cnc[nH]1)C(=O)N1CC[C@H](O)[C@H]1C(=O)N[C@H](C(=O)O)CSSC[C@H](NC(=O)[C@@H](NC(=O)CNC(=O)[C@@H]1CCC(=O)N1)C(C)C)C(=O)N2 ([pGlu]GVCCGSKLCH[Pro(3S-OH)]C-OH; disulfide 4-13, 5-10)",inactive
5,CC(C)C[C@@H]1NC(=O)[C@H](CCCCN)NC(=O)[C@H](Cc2ccc(O)cc2)NC(=O)CNC(=O)[C@@H]2CSSC[C@H](NC1=O)C(=O)N[C@@H](Cc1cnc[nH]1)C(=O)N1CC[C@H](O)[C@H]1C(=O)N[C@@H](C(=O)O)CSSC[C@@H](NC(=O)[C@@H](NC(=O)CNC(=O)[C@@H]1CCC(=O)N1)C(C)C)C(=O)N2,Active
6,CC(C)C[C@@H]1NC(=O)[C@H](CCCCN)NC(=O)[C@H](Cc2ccc(O)cc2)NC(=O)CNC(=O)[C@@H]2CSSC[C@H](NC1=O)C(=O)N[C@@H](Cc1ccco1)C(=O)N1CC[C@H](O)[C@H]1C(=O)N[C@H](C(=O)O)CSSC[C@H](NC(=O)[C@@H](NC(=O)CNC(=O)[C@@H]1CCC(=O)N1)C(C)C)C(=O)N2,Active
7,CC(C)C[C@@H]1NC(=O)[C@H](CCCCN)NC(=O)[C@H](Cc2ccc(O)cc2)NC(=O)CNC(=O)[C@@H]2CSSC[C@H](NC1=O)C(=O)N[C@@H](CCCNC(=N)N)C(=O)N1CC[C@H](O)[C@H]1C(=O)N[C@H](C(=O)O)CSSC[C@H](NC(=O)[C@@H](NC(=O)CNC(=O)[C@@H]1CCC(=O)N1)C(C)C)C(=O)N2,Active
8,CCCC[C@@H]1NC(=O)[C@H](CCCCN)NC(=O)[C@H](Cc2ccc(O)cc2)NC(=O)CNC(=O)[C@@H]2CSSC[C@H](NC1=O)C(=O)N[C@@H](Cc1cnc[nH]1)C(=O)N1CC[C@H](O)[C@H]1C(=O)N[C@H](C(=O)O)CSSC[C@H](NC(=O)[C@@H](NC(=O)CNC(=O)[C@@H]1CCC(=O)N1)C(C)C)C(=O)N2,Active
9,"COc1ccc(C[C@@H]2NC(=O)CNC(=O)[C@@H]3CSSC[C@H](NC(=O)[C@H](CC4CCCCC4)NC(=O)[C@H](CCCCN)NC(=O)[C@H](Cc4ccc(O)cc4)NC2=O)C(=O)N[C@@H](Cc2c[nH]c4ccccc24)C(=O)N2CC[C@H](O)[C@H]2C(=O)N[C@H](C(=O)O)CSSC[C@H](NC(=O)[C@@H](NC(=O)CNC(=O)[C@@H]2CCC(=O)N2)C(C)C)C(=O)N3)cc1 ([pGlu]GVCCGY(Me)YK[Cha]CW[Pro(3S-OH)]C-OH; disulfide 4-14, 5-11)",Active
10,"CC(C)C[C@@H]1NC(=O)[C@H](CCCCN)NC(=O)[C@H](CCCCN)NC(=O)CNC(=O)[C@@H]2CSSC[C@H](NC1=O)C(=O)N[C@@H](Cc1cnc[nH]1)C(=O)N1CC[C@H](O)[C@H]1C(=O)N[C@H](C(=O)O)CSSC[C@H](NC(=O)[C@@H](NC(=O)CNC(=O)[C@@H]1CCC(=O)N1)C(C)C)C(=O)N2 ([pGlu]GVCCGKKLCH[Pro(3S-OH)]C-OH; disulfide 4-13, 5-10)",inactive
11,CC(C)C[C@@H]1NC(=O)[C@H](CCCCN)NC(=O)[C@H](Cc2ccc(O)cc2)NC(=O)CNC(=O)[C@@H]2CSSC[C@@H](NC1=O)C(=O)N[C@@H](Cc1cnc[nH]1)C(=O)N1CC[C@H](O)[C@H]1C(=O)N[C@H](C(=O)O)CSSC[C@H](NC(=O)[C@@H](NC(=O)CNC(=O)[C@@H]1CCC(=O)N1)C(C)C)C(=O)N2,inactive
12,CC(C)C[C@@H]1NC(=O)[C@H](CCCCN)NC(=O)[C@H](Cc2ccc(O)cc2)NC(=O)CNC(=O)[C@@H]2CSSC[C@H](NC1=O)C(=O)N[C@@H](Cc1cnc[nH]1)C(=O)N[C@H](CC(=O)O)C(=O)N[C@H](C(=O)O)CSSC[C@H](NC(=O)[C@@H](NC(=O)CNC(=O)[C@@H]1CCC(=O)N1)C(C)C)C(=O)N2,inactive
13,"CC(C)C[C@@H]1NC(=O)[C@H](CCCCN)NC(=O)[C@H](Cc2ccc(O)cc2)NC(=O)CNC(=O)[C@@H]2CSSC[C@H](NC1=O)C(=O)N[C@@H](Cc1ccccc1)C(=O)N1CC[C@H](O)[C@H]1C(=O)N[C@H](C(=O)O)CSSC[C@H](NC(=O)[C@@H](NC(=O)CNC(=O)[C@@H]1CCC(=O)N1)C(C)C)C(=O)N2 ([pGlu]GVCCGYKLCF[Pro(3S-OH)]C-OH; disulfide 4-13, 5-10)",Active
14,CC(C)C[C@@H]1NC(=O)[C@H](CCCCN)NC(=O)[C@H](Cc2ccc(O)cc2)NC(=O)CNC(=O)[C@H]2CSSC[C@@H](NC1=O)C(=O)N[C@@H](Cc1cnc[nH]1)C(=O)N1CC[C@H](O)[C@H]1C(=O)N[C@H](C(=O)O)CSSC[C@H](NC(=O)[C@@H](NC(=O)CNC(=O)[C@@H]1CCC(=O)N1)C(C)C)C(=O)N2,inactive
15,CC(C)C[C@@H]1NC(=O)[C@H](CCCCN)NC(=O)[C@H](C(c2ccccc2)c2ccccc2)NC(=O)CNC(=O)[C@@H]2CSSC[C@H](NC1=O)C(=O)N[C@@H](Cc1cnc[nH]1)C(=O)N1CC[C@H](O)[C@H]1C(=O)N[C@H](C(=O)O)CSSC[C@H](NC(=O)[C@@H](NC(=O)CNC(=O)[C@@H]1CCC(=O)N1)C(C)C)C(=O)N2,inactive
16,CC(C)C[C@@H]1NC(=O)[C@H](CCCCN)NC(=O)[C@H](Cc2ccc(O)cc2)NC(=O)CNC(=O)[C@@H]2CSSC[C@H](NC1=O)C(=O)N[C@@H](Cc1cnc[nH]1)C(=O)N1CC[C@H](O)[C@H]1C(=O)N[C@@H](C(=O)O)CSSC[C@H](NC(=O)[C@@H](NC(=O)CNC(=O)[C@@H]1CCC(=O)N1)C(C)C)C(=O)N2,inactive
17,CC(C)C[C@@H]1NC(=O)[C@H](CCCCN)NC(=O)[C@H](Cc2ccc(O)cc2)NC(=O)CNC(=O)[C@@H]2CSSC[C@H](NC1=O)C(=O)N[C@@H](Cc1cccc3ccccc13)C(=O)N1CC[C@H](O)[C@H]1C(=O)N[C@H](C(=O)O)CSSC[C@H](NC(=O)[C@@H](NC(=O)CNC(=O)[C@@H]1CCC(=O)N1)C(C)C)C(=O)N2,Active
18,CC(C)C[C@@H]1NC(=O)[C@H](CCCCN)NC(=O)[C@@H](Cc2ccc(O)cc2)NC(=O)CNC(=O)[C@@H]2CSSC[C@H](NC1=O)C(=O)N[C@@H](Cc1cnc[nH]1)C(=O)N1CC[C@H](O)[C@H]1C(=O)N[C@H](C(=O)O)CSSC[C@H](NC(=O)[C@@H](NC(=O)CNC(=O)[C@@H]1CCC(=O)N1)C(C)C)C(=O)N2,inactive
19,CC(C)C[C@@H]1NC(=O)[C@H](CCCCN)NC(=O)[C@H](CC2CCCCC2)NC(=O)CNC(=O)[C@@H]2CSSC[C@H](NC1=O)C(=O)N[C@@H](Cc1cnc[nH]1)C(=O)N1CC[C@H](O)[C@H]1C(=O)N[C@H](C(=O)O)CSSC[C@H](NC(=O)[C@@H](NC(=O)CNC(=O)[C@@H]1CCC(=O)N1)C(C)C)C(=O)N2,inactive
20,COc1ccc(C[C@H]2NC(=O)[C@H](Cc3cnc[nH]3)NC(=O)[C@@H]3CSSC[C@H](NC(=O)[C@@H](NC(=O)[C@@H](NC(=O)CNC(=O)[C@@H]4CCC(=O)N4)C(C)C)CSSC[C@@H](C(=O)O)NC2=O)C(=O)NCC(=O)N[C@@H](Cc2ccc(O)cc2)C(=O)N[C@@H](CCCCN)C(=O)N[C@@H](CC(C)C)C(=O)N3)cc1,Active
21,"CC(C)C[C@@H]1NC(=O)[C@H](CCCCN)NC(=O)[C@H](Cc2ccc(O)cc2)NC(=O)CNC(=O)[C@@H]2CSSC[C@H](NC1=O)C(=O)N[C@@H](Cc1c[nH]c3ccccc13)C(=O)N1CC[C@H](O)[C@H]1C(=O)N[C@H](C(=O)O)CSSC[C@H](NC(=O)[C@@H](NC(=O)CNC(=O)[C@@H]1CCC(=O)N1)C(C)C)C(=O)N2 ([pGlu]GVCCGYKLCW[Pro(3S-OH)]C-OH; disulfide 4-13, 5-10)",Active
22,CC(C)[C@H](NC(=O)CNC(=O)[C@@H]1CCC(=O)N1)C(=O)N[C@H]1CSSC[C@@H](C(=O)O)NC(=O)[C@@H]2[C@@H](O)CCN2C(=O)[C@H](Cc2cnc[nH]2)NC(=O)[C@@H]2CSSC[C@H](NC1=O)C(=O)NCC(=O)N[C@@H](Cc1ccc(O)cc1)C(=O)N[C@@H](CCCCN)C(=O)N[C@@H](C1CCCCC1)C(=O)N2,Active
23,"CC(C)[C@H](NC(=O)CNC(=O)[C@@H]1CCC(=O)N1)C(=O)N[C@H]1CSSC[C@@H](C(=O)O)NC(=O)[C@@H]2[C@@H](O)CCN2C(=O)[C@H](Cc2cnc[nH]2)NC(=O)[C@@H]2CSSC[C@H](NC1=O)C(=O)NCC(=O)N[C@@H](Cc1ccc(O)cc1)C(=O)N[C@@H](CCCCN)C(=O)N[C@@H](C(C)C)C(=O)N2 ([pGlu]GVCCGYKVCH[Pro(3S-OH)]C-OH; disulfide 4-13, 5-10)",inactive
24,CC[C@H](C)[C@@H]1NC(=O)CNC(=O)[C@@H]2CSSC[C@H](NC(=O)[C@H](CC(C)C)NC(=O)[C@H](CCCCN)NC1=O)C(=O)N[C@@H](Cc1cnc[nH]1)C(=O)N1CC[C@H](O)[C@H]1C(=O)N[C@H](C(=O)O)CSSC[C@H](NC(=O)[C@@H](NC(=O)CNC(=O)[C@@H]1CCC(=O)N1)C(C)C)C(=O)N2,inactive
25,COc1ccc(C[C@@H]2NC(=O)CNC(=O)[C@@H]3CSSC[C@H](NC(=O)[C@H](CC(C)C)NC(=O)[C@H](CCCCN)NC2=O)C(=O)N[C@@H](Cc2cnc[nH]2)C(=O)N2CC[C@H](O)[C@H]2C(=O)N[C@H](C(=O)O)CSSC[C@H](NC(=O)[C@@H](NC(=O)CNC(=O)[C@@H]2CCC(=O)N2)C(C)C)C(=O)N3)cc1,Active
